These results are taken from ChEMBL document CHEMBL4382240, “Discovery of novel 2,5-dihydroxyterephthalamide derivatives as multifunctional agents for the treatment of Alzheimer's disease” (Bioorg Med Chem, 2018).

Experiment [1] addresses T1, Amyloid-beta precursor protein (Homo sapiens, UniProt P05067). As to the kind of experiment: Disaggregation of self-induced preformed fibrils of human amyloid beta (1 to 42) at 25 uM after 24 hrs by Thioflavin T based fluorometric assay relative to control. A digest of the protocol: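 Aβ1-42 diluted in HEPES buffer (20 mM, pH 6.6, 150 mM NaCl) and pre-aggregated 24 h at 37 °C. Compound (25 µM) then added for another 24 h at 37 °C on a sealed plate. Remaining fibrils read by ThT fluorescence in glycine-NaOH, pH 8.5. Triplicate; three independent experiments.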

The target of experiment [2] is T1, Amyloid-beta precursor protein. In words: Inhibition of human amyloid beta (1 to 42) self-induced aggregation after 24 hrs by Thioflavin T based fluorometric assay. A digest of the protocol: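 Self-induced Aβ1-42 aggregation (25 µM peptide) in phosphate buffer, pH 7.4, for 24 h at 37 °C with varying compound concentrations. Aggregation read by ThT fluorescence (5 µM ThT, glycine-NaOH pH 8.5).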

The target of experiment [3] is T2, Acetylcholinesterase (Rattus norvegicus, UniProt P37136).
T2 sequence (P37136 whole entry): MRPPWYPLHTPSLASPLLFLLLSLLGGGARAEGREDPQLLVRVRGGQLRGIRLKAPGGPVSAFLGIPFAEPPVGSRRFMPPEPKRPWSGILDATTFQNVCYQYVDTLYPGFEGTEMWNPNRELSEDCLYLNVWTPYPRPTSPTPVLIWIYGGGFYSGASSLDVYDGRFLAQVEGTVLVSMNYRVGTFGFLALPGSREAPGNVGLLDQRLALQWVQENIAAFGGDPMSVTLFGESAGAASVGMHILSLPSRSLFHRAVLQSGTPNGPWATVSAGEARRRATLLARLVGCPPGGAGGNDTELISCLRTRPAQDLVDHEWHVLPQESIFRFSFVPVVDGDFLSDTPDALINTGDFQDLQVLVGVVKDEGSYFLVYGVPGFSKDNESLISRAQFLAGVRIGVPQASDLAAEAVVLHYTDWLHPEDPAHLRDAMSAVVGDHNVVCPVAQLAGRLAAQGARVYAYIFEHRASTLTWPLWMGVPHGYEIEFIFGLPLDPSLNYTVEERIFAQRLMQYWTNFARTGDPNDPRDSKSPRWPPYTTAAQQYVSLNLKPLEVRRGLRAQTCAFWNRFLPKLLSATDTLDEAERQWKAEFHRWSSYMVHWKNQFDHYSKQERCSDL
In words: Inhibition of rat cortex AChE using acetylthiocholine iodide as substrate after 15 mins by Ellman's method.

Experiment [4] has as its target Acetylcholinesterase (Electrophorus electricus, UniProt O42275). In words: Inhibition of electric eel AChE using acetylthiocholine iodide as substrate after 15 mins by Ellman's method.
A short description of experiment [5]: Antioxidant activity assessed as trolox equivalent of APPH-induced radical scavenging activity at 5 uM preincubated for 15 mins followed by AAPH addition measured every minute for 90 mins by ORAC fluorescein assay. It is filed as functional. A digest of the protocol:
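ORAC-FL in 75 mM phosphate buffer, pH 7.4. Fluorescein (150 nM final) and sample (tested at 1–10 µM) incubated 15 min at 37 °C. AAPH (12 mM final) then added, and fluorescence (ex 485/em 535 nm) read every minute for 90 min. Trolox standard 1–8 µM; result expressed as µM Trolox equivalent per µM compound. Duplicate wells; three independent experiments.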

In experiment [6] the target is T1, Amyloid-beta precursor protein. As to the kind of experiment: Inhibition of human amyloid beta (1 to 42) self-induced aggregation at 25 uM after 24 hrs by Thioflavin T based fluorometric assay relative to control. A digest of the protocol: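 Aβ1-42 (25 µM final) incubated with compound (25 µM final) in 50 mM phosphate buffer, pH 7.4, for 24 h at 37 °C under a sealing film. ThT (5 µM) in 50 mM glycine-NaOH, pH 8.5, then added and fluorescence measured. Triplicate; mean ± SD of three independent experiments.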

Experiment [7] is described as follows: Disaggregation of Cu2+ induced preformed fibrils of human amyloid beta (1 to 42) at 25 uM after 24 hrs by Thioflavin T based fluorometric assay relative to control. A digest of the protocol:
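Aβ1-42 (25 µM) with Cu2+ (25 µM) in HEPES buffer pre-aggregated 24 h at 37 °C. Compound (25 µM) then added for a further 24 h at 37 °C. Fibril content measured by ThT fluorescence (glycine-NaOH, pH 8.5). Triplicate; three independent experiments.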

Experiment [8] in a line: Inhibition of Cu2+ induced human amyloid beta (1 to 42) aggregation at 25 uM after 24 hrs by Thioflavin T based fluorometric assay relative to control. A digest of the protocol: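 Aβ1-42 (25 µM) and Cu2+ (25 µM) in HEPES buffer (20 mM, pH 6.6, 150 mM NaCl), with or without compound (25 µM final), incubated 24 h at 37 °C. ThT (5 µM) in glycine-NaOH, pH 8.5, added and fluorescence read. Triplicate; three independent experiments.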

The target of a further experiment is Butyrylcholinesterase (Rattus norvegicus, UniProt Q9JKC1). In words: Inhibition of rat serum BuChE using butyrylthiocholine iodide as substrate after 15 mins by Ellman's method. Format: ADME.
Butyrylcholinesterase, sequence (Q9JKC1 whole entry): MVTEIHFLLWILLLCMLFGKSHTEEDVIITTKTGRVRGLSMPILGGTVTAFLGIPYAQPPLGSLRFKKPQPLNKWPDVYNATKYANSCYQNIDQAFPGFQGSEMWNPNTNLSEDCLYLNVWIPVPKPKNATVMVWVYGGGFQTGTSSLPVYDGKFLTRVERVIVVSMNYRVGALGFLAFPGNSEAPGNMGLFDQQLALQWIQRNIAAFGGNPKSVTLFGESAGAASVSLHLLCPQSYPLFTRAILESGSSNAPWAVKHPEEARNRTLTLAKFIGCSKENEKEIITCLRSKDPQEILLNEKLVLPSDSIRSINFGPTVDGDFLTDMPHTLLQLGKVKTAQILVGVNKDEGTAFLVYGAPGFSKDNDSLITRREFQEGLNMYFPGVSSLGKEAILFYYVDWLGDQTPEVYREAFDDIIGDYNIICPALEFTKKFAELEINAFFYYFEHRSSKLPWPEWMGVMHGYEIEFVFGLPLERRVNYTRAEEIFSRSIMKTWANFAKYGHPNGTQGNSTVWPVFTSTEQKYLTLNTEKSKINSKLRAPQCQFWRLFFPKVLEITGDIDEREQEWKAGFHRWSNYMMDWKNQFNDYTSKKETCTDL

Acetylcholinesterase (Electrophorus electricus, UniProt O42275), sequence (O42275 whole entry): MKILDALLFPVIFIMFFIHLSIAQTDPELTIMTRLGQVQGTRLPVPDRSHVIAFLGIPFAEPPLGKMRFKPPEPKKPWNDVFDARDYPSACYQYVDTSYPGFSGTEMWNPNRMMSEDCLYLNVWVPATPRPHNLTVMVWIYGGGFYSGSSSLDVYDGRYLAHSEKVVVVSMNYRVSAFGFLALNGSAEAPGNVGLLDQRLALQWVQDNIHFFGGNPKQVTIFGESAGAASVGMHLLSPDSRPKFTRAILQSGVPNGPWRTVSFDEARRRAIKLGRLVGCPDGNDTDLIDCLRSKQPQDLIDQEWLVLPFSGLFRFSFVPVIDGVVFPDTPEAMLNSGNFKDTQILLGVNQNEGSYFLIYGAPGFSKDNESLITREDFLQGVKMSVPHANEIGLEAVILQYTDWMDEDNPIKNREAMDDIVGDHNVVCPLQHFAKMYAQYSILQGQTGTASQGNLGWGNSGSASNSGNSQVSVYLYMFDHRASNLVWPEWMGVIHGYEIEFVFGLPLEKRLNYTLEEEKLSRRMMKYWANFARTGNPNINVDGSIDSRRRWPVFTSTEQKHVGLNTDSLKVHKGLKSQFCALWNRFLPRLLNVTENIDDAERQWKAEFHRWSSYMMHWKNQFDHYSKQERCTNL
T1 sequence (P05067 whole entry): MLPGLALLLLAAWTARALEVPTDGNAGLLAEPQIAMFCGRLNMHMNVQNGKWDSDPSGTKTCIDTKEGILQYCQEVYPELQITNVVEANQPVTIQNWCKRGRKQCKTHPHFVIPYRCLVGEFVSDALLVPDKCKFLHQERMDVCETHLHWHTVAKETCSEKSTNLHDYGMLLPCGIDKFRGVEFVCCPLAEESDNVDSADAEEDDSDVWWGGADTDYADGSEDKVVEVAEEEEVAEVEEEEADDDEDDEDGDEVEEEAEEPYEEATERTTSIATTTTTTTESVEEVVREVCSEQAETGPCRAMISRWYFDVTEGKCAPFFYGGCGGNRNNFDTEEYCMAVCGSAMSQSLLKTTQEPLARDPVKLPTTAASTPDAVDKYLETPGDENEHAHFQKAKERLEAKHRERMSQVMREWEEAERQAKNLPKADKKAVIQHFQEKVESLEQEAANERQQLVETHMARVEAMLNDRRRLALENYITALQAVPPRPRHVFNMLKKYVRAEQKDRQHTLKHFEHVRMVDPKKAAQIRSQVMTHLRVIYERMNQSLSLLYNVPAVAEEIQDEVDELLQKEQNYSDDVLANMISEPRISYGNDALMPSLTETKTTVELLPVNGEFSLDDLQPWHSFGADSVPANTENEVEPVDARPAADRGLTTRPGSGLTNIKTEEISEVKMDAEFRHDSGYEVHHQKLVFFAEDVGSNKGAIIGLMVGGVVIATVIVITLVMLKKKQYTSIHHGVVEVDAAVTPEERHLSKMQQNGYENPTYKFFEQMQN

With `CCN(CCCCCCNC(=O)c1cc(O)c(C(=O)NCCCCCCN(CC)Cc2ccccc2)cc1O)Cc1ccccc1`, the figures for the Activity in [1], in [5] and in experiment [7] were 83.5%, 1.27 equiv and 82.3%, respectively. Further, the IC50 in [2] stood at 2.8 µM; against Acetylcholinesterase [3] it was 4.6 µM; against Acetylcholinesterase [4] it was 22.9 µM; at Butyrylcholinesterase, 47.2 µM. The inhibition in experiment [6] was found to be 91.4%; in experiment [8], 74.3%.
On to `CCN(CCCCNC(=O)c1cc(O)c(C(=O)NCCCCN(CC)Cc2ccccc2)cc1O)Cc1ccccc1`, for which the Activity in [1] was 81.1%; in experiment [5] it was 0.93 equiv; in experiment [7], 80%. Besides, the IC50 in [2] was 3.86 µM; on Acetylcholinesterase [3], 4.05 µM; on Acetylcholinesterase [4], 14 µM; against Butyrylcholinesterase, greater than 100 µM. The inhibition in experiment [6] came out at 88%; in [8], 84.1%.
On to `CN(CCCNC(=O)c1cc(O)c(C(=O)NCCCN(C)Cc2ccccc2)cc1O)Cc1ccccc1`, for which the Activity was found to be 68.5% in [1], 1.21 equiv in [5] and 71.3% in experiment [7]. Further, the half-inhibitory concentration (IC50) is 3.98 µM in experiment [2], 11.3 µM against Acetylcholinesterase [3], 14.1 µM against Acetylcholinesterase [4] and greater than 100 µM against Butyrylcholinesterase. Moreover, the inhibition in experiment [6] was 85%; in experiment [8], 81.2%.
In [7], `COc1cc(/C=C/C(=O)CC(=O)/C=C/c2ccc(O)c(OC)c2)ccc1O` yielded an Activity of 54.7%. The compound also yielded an inhibition in experiment [8] of 66%.
Regarding `O=C(NCCCCN1CCOc2ccccc2C1)c1cc(O)c(C(=O)NCCCCN2CCOc3ccccc3C2)cc1O`, the values for the Activity in experiment [1], in [5] and in experiment [7] were 67.4%, 1.02 equiv and 85.3%, respectively. Also, the IC50 in [2] was 5.47 µM; against Acetylcholinesterase [3], 30.8 µM; at Acetylcholinesterase [4] it was 64.8 µM; against Butyrylcholinesterase, greater than 100 µM. The values for the inhibition in [6] and in [8] were 71.6% and 74%, respectively.
For `CCN(CCCCNC(=O)c1cc(O)c(C(=O)NCCCCN(CC)Cc2ccccc2N(C)C)cc1O)Cc1ccccc1N(C)C`, the Activity turned out to be 64.4% in [1], 1.16 equiv in experiment [5] and 83.3% in experiment [7]. In addition, the IC50 is 3.71 µM in experiment [2], 4.17 µM against Acetylcholinesterase [3], 10.8 µM on Acetylcholinesterase [4] and greater than 100 µM against Butyrylcholinesterase. Also, the inhibition in [6] came to 99.7%; in experiment [8], 69.4%.
Turning to `CCN(CCCCNC(=O)c1cc(O)c(C(=O)NCCCCN(CC)Cc2ccc(N(C)C)cc2)cc1O)Cc1ccc(N(C)C)cc1`, the Activity in experiment [1] is 60.4%; in experiment [5], 3.23 equiv; in experiment [7], 84.7%. Also, the IC50 is 3.16 µM in experiment [2], 27.4 µM against Acetylcholinesterase [3], 47.4 µM at Acetylcholinesterase [4] and greater than 100 µM against Butyrylcholinesterase. Moreover, the inhibition stood at 99.9% in experiment [6] and 82.5% in experiment [8].
`CN(CCCCNC(=O)c1cc(O)c(C(=O)NCCCCN(C)Cc2ccccc2)cc1O)Cc1ccccc1`: the Activity in [1] was 67.7%; in experiment [5], 1.52 equiv; in [7], 77.9%. The IC50 was 3.55 µM in [2], 5.21 µM against Acetylcholinesterase [3], 12.6 µM at Acetylcholinesterase [4] and greater than 100 µM on Butyrylcholinesterase. Besides, the inhibition in experiment [6] turned out to be 90%; in experiment [8] it was 77.6%.
Take `CCOC(=O)c1cc(O)c(C(=O)OCC)cc1O`: the IC50 at Acetylcholinesterase [3], at Acetylcholinesterase [4] and against Butyrylcholinesterase was greater than 100 µM throughout. In addition, in experiment [5], the Activity amounted to 0.96 equiv. Moreover, the inhibition in experiment [6] was found to be 6.5%; in [8], 30.7%.
`COc1ccccc1CN(C)CCCCCCNC(=O)c1cc(O)c(C(=O)NCCCCCCN(C)Cc2ccccc2OC)cc1O`: the Activity in experiment [1] is 76.3%; in experiment [5], 0.62 equiv; in experiment [7], 89.8%. For the same compound, the IC50 in [2] turned out to be 2.31 µM; against Acetylcholinesterase [3] it was 10.6 µM; on Acetylcholinesterase [4] it was 6.11 µM; on Butyrylcholinesterase it was 40.5 µM. Further, the inhibition in experiment [6] was 99.7%; in experiment [8], 85.3%.
Turning to `CN(CCCCCCNC(=O)c1cc(O)c(C(=O)NCCCCCCN(C)Cc2ccccc2)cc1O)Cc1ccccc1`, the Activity in [1] is 80.9%; in [5], 1.01 equiv; in [7], 89.3%. The IC50 in experiment [2] was 2.37 µM; on Acetylcholinesterase [3] it was 5.6 µM; against Acetylcholinesterase [4], 13.1 µM; on Butyrylcholinesterase, 41.9 µM. The inhibition in [6] turned out to be 99.8%; in [8], 89.1%.
Consider `CCN(CCCNC(=O)c1cc(O)c(C(=O)NCCCN(CC)Cc2ccccc2)cc1O)Cc1ccccc1`, for which the Activity in experiment [1] worked out at 62.7%; in experiment [5], 0.95 equiv; in experiment [7], 70.6%. The IC50 in experiment [2] is 4.2 µM; at Acetylcholinesterase [3], 7.8 µM; against Acetylcholinesterase [4], 26.8 µM; at Butyrylcholinesterase, greater than 100 µM. For the same compound, the inhibition in experiment [6] stood at 81%; in experiment [8], 57.6%.
On to `COc1ccccc1CN(C)CCCNC(=O)c1cc(O)c(C(=O)NCCCN(C)Cc2ccccc2OC)cc1O`, for which the results for the Activity in [1], in [5] and in experiment [7] were 70.1%, 1.37 equiv and 73.5%, respectively. Also, the IC50 in [2] was found to be 3.63 µM; on Acetylcholinesterase [3] it was 9.21 µM; against Acetylcholinesterase [4] it was 39.7 µM; against Butyrylcholinesterase, 17.3 µM. Moreover, the inhibition amounted to 93.5% in [6] and 70.4% in [8].
